# Test results reported in the M2OR odorant receptor database.
# What was measured:
# Conditions in all cases: stereoisomer not certain
# UniProt E9PVX1 = target: T1, UniProt E9PVX1
# T1 sequence (whole entry): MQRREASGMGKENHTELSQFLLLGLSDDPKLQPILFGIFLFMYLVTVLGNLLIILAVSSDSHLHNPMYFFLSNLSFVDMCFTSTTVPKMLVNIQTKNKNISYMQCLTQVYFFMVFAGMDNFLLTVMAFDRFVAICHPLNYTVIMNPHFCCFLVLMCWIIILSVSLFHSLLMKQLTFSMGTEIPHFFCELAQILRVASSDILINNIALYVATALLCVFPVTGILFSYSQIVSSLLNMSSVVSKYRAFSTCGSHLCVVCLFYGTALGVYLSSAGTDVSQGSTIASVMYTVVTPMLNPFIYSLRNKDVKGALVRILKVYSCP
# Method in brief: (§1)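 Values were gathered from published papers (main text and supplementary material), with extra details requested from the original authors when needed, and checked for typos and inconsistencies. Each receptor–molecule pair is called responsive (active) if the original authors judged the measured signal statistically different from baseline, and non-responsive (inactive) otherwise. Assay methods varied by source, often transient mammalian cell-line luciferase assays. Recorded details include cell line, G-protein, co-transfected protein and tags.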
# UniProt E9PZ66 = target: T2, UniProt E9PZ66
# T2 sequence (whole entry): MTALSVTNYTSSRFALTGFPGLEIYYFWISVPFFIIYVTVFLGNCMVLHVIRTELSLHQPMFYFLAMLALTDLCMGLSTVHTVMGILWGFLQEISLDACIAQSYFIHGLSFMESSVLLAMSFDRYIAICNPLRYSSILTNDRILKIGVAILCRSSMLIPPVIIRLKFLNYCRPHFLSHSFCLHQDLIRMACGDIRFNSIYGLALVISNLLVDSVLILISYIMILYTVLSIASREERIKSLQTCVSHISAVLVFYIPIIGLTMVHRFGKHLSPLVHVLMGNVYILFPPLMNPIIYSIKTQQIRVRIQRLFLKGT
# Method in brief: as §1
# UniProt E9Q4X7 = target: T3, UniProt E9Q4X7
# T3 sequence (whole entry): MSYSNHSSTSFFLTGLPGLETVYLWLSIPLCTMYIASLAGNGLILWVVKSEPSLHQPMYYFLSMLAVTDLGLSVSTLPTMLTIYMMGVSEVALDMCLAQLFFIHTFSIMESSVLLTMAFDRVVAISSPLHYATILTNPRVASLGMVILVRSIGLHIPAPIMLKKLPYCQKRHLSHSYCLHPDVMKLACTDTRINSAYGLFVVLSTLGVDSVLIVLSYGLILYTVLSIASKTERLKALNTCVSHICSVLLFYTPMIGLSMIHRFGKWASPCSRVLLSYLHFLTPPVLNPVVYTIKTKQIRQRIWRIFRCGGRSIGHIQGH
# Method in brief: as §1
# UniProt E9Q546 = target: T4, UniProt E9Q546
# T4 sequence (whole entry): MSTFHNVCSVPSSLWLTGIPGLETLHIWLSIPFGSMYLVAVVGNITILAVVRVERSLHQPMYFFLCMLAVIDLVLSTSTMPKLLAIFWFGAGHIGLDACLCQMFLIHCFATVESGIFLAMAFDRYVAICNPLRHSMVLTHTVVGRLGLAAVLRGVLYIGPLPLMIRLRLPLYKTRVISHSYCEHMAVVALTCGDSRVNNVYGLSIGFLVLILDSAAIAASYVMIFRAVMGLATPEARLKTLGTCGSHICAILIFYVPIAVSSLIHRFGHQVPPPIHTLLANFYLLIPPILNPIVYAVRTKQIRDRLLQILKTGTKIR
# Method in brief: as §1
# UniProt E9Q6Z7 = target: T5, UniProt E9Q6Z7
# T5 sequence (whole entry): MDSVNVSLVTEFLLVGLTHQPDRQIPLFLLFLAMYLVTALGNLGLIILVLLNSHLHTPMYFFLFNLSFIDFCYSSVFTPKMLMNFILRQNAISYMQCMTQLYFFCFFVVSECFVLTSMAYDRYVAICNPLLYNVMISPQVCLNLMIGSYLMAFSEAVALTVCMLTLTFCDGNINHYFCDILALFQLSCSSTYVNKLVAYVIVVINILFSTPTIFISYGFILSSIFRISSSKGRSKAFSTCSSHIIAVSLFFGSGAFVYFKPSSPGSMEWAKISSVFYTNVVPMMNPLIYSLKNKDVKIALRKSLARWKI
# Method in brief: as §1
# UniProt L7MU75 = target: T6, UniProt L7MU75
# T6 sequence (whole entry): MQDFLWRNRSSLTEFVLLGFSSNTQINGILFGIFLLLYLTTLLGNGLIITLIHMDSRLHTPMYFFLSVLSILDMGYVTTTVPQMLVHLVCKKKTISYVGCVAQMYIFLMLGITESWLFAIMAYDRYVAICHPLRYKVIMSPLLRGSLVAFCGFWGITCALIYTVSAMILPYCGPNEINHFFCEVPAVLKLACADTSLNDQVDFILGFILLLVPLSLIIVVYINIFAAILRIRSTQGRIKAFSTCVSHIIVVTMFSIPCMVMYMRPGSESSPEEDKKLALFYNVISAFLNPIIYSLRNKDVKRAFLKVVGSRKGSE
# Method in brief: as §1
# UniProt E9Q9Z6 = target: T7, UniProt E9Q9Z6
# T7 sequence (whole entry): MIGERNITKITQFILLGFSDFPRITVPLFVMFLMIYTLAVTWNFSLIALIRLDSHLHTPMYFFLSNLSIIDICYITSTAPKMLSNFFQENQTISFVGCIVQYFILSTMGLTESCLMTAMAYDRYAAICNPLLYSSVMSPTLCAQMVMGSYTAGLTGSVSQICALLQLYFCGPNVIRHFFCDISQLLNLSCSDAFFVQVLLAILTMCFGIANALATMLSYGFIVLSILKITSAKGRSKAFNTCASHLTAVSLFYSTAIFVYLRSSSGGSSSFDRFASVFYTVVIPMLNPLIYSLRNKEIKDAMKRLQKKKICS
# Method in brief: as §1
# UniProt B2RVX8 = target: T8, UniProt B2RVX8
# T8 sequence (whole entry): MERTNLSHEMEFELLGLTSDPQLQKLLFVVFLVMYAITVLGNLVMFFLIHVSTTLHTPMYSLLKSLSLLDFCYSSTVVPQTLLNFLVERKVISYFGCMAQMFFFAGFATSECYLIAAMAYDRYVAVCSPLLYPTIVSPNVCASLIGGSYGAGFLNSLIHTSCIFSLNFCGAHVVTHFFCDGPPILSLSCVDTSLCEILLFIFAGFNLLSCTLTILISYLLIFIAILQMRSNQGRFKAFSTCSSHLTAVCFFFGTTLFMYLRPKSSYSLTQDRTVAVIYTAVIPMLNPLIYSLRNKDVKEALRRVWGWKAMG
# Method in brief: as §1
# UniProt K7N609 = target: T9, UniProt K7N609
# T9 sequence (whole entry): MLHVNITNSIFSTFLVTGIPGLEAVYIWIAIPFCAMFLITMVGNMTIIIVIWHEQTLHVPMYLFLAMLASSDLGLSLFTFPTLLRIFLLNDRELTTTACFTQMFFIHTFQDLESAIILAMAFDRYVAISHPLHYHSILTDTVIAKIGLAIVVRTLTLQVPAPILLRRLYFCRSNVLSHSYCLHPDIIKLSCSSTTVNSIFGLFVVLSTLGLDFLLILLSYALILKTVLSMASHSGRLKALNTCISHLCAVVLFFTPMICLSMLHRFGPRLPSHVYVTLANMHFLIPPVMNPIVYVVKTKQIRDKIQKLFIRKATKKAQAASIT
# Method in brief: as §1
# UniProt E9PXN3 = target: UniProt E9PXN3
# Method in brief: as §1
# UniProt E9PXN3, sequence (E9PXN3 as listed by the source): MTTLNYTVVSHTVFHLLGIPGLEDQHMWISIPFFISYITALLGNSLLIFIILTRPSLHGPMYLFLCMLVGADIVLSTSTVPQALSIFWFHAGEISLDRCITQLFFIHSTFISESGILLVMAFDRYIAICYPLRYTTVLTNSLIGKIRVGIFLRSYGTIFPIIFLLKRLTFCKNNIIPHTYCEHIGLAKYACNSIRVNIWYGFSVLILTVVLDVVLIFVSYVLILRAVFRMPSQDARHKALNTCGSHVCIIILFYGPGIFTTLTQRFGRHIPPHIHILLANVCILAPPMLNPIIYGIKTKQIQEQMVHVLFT
smiles,measurement,setting,value
O=CC=Cc1ccccc1,odorant receptor agonist call,UniProt E9PVX1,inactive
same,odorant receptor agonist call,UniProt E9PZ66,inactive
same,odorant receptor agonist call,UniProt E9Q4X7,inactive
same,odorant receptor agonist call,UniProt E9Q546,inactive
same,odorant receptor agonist call,UniProt E9Q6Z7,inactive
same,odorant receptor agonist call,UniProt L7MU75,inactive
CC(=O)c1cc(C(C)(C)C)cc2c1CCC2(C)C,odorant receptor agonist call,UniProt E9Q9Z6,inactive
C=CCc1ccccc1,odorant receptor agonist call,UniProt B2RVX8,inactive
same,odorant receptor agonist call,UniProt E9Q546,inactive
same,odorant receptor agonist call,UniProt K7N609,inactive
CC(C=O)Cc1ccc2c(c1)OCO2 (configuration not stated),odorant receptor agonist call,UniProt E9PVX1,inactive
same,odorant receptor agonist call,UniProt E9PZ66,inactive
same,odorant receptor agonist call,UniProt E9Q4X7,inactive
same,odorant receptor agonist call,UniProt E9Q546,inactive
same,odorant receptor agonist call,UniProt E9Q6Z7,inactive
same,odorant receptor agonist call,UniProt L7MU75,inactive
O=c1cc(O)c2ccccc2o1,odorant receptor agonist call,UniProt B2RVX8,inactive
same,odorant receptor agonist call,UniProt E9PVX1,inactive
same,odorant receptor agonist call,UniProt E9PZ66,inactive
same,odorant receptor agonist call,UniProt E9Q4X7,inactive
same,odorant receptor agonist call,UniProt E9Q546,inactive
same,odorant receptor agonist call,UniProt E9Q6Z7,inactive
same,odorant receptor agonist call,UniProt K7N609,inactive
same,odorant receptor agonist call,UniProt L7MU75,inactive
Oc1ccccc1Br,odorant receptor agonist call,UniProt E9PVX1,inactive
same,odorant receptor agonist call,UniProt E9PZ66,inactive
same,odorant receptor agonist call,UniProt E9Q4X7,inactive
same,odorant receptor agonist call,UniProt E9Q546,inactive
same,odorant receptor agonist call,UniProt E9Q6Z7,inactive
same,odorant receptor agonist call,UniProt L7MU75,inactive
CCC1CCC(=O)O1 (configuration not stated),odorant receptor agonist call,UniProt B2RVX8,inactive
same,odorant receptor agonist call,UniProt E9Q546,inactive
same,odorant receptor agonist call,UniProt K7N609,inactive
same,odorant receptor agonist call,UniProt L7MU75,inactive
C=C(C)C1CC=C(C=O)CC1 (configuration not stated),odorant receptor agonist call,UniProt E9PVX1,inactive
same,odorant receptor agonist call,UniProt E9PZ66,inactive
same,odorant receptor agonist call,UniProt E9Q4X7,inactive
same,odorant receptor agonist call,UniProt E9Q546,inactive
same,odorant receptor agonist call,UniProt E9Q6Z7,inactive
same,odorant receptor agonist call,UniProt L7MU75,inactive
O=Cc1ccc2c(c1)OCO2,odorant receptor agonist call,UniProt E9PVX1,inactive
same,odorant receptor agonist call,UniProt E9PZ66,inactive
same,odorant receptor agonist call,UniProt E9Q4X7,inactive
same,odorant receptor agonist call,UniProt E9Q546,inactive
same,odorant receptor agonist call,UniProt E9Q6Z7,inactive
Cc1c([N+](=O)[O-])c(C)c([N+](=O)[O-])c(C(C)(C)C)c1[N+](=O)[O-],odorant receptor agonist call,UniProt E9Q9Z6,active
OCc1ccc2c(c1)OCO2,odorant receptor agonist call,UniProt E9PVX1,inactive
same,odorant receptor agonist call,UniProt E9PZ66,inactive
same,odorant receptor agonist call,UniProt E9Q4X7,inactive
same,odorant receptor agonist call,UniProt E9Q546,inactive
same,odorant receptor agonist call,UniProt E9Q6Z7,inactive
same,odorant receptor agonist call,UniProt L7MU75,inactive
CC(=O)c1cc2c(cc1C)C(C)(C)C(C)CC2(C)C (configuration not stated),odorant receptor agonist call,UniProt E9Q9Z6,active
C=CCOC(=O)Cc1ccccc1,odorant receptor agonist call,UniProt B2RVX8,inactive
same,odorant receptor agonist call,UniProt E9PVX1,inactive
same,odorant receptor agonist call,UniProt E9PZ66,inactive
same,odorant receptor agonist call,UniProt E9Q4X7,inactive
same,odorant receptor agonist call,UniProt E9Q546,inactive
same,odorant receptor agonist call,UniProt E9Q6Z7,inactive
same,odorant receptor agonist call,UniProt K7N609,inactive
same,odorant receptor agonist call,UniProt L7MU75,inactive
O=Cc1ccccc1,odorant receptor agonist call,UniProt E9PVX1,inactive
same,odorant receptor agonist call,UniProt E9PZ66,inactive
same,odorant receptor agonist call,UniProt E9Q4X7,inactive
same,odorant receptor agonist call,UniProt E9Q546,inactive
same,odorant receptor agonist call,UniProt E9Q6Z7,inactive
O=C(O)CCCCCCCBr,odorant receptor agonist call,UniProt E9PXN3,inactive
CCCCC(Br)C(=O)O (configuration not stated),odorant receptor agonist call,UniProt E9PVX1,inactive
same,odorant receptor agonist call,UniProt E9PZ66,inactive
same,odorant receptor agonist call,UniProt E9Q4X7,inactive
same,odorant receptor agonist call,UniProt E9Q546,inactive
same,odorant receptor agonist call,UniProt E9Q6Z7,inactive
same,odorant receptor agonist call,UniProt L7MU75,inactive
CCCCCCC(Br)C(=O)O (configuration not stated),odorant receptor agonist call,UniProt E9PVX1,inactive
same,odorant receptor agonist call,UniProt E9PZ66,inactive
same,odorant receptor agonist call,UniProt E9Q4X7,inactive
same,odorant receptor agonist call,UniProt E9Q546,inactive
same,odorant receptor agonist call,UniProt E9Q6Z7,inactive
same,odorant receptor agonist call,UniProt L7MU75,inactive
COc1ccc(C=O)cc1,odorant receptor agonist call,UniProt E9PVX1,inactive
same,odorant receptor agonist call,UniProt E9PZ66,inactive
same,odorant receptor agonist call,UniProt E9Q4X7,inactive
same,odorant receptor agonist call,UniProt E9Q546,inactive
same,odorant receptor agonist call,UniProt E9Q6Z7,inactive
same,odorant receptor agonist call,UniProt L7MU75,inactive
CSSC,odorant receptor agonist call,UniProt E9PVX1,inactive
same,odorant receptor agonist call,UniProt E9PZ66,inactive
same,odorant receptor agonist call,UniProt E9Q4X7,inactive
same,odorant receptor agonist call,UniProt E9Q546,inactive
same,odorant receptor agonist call,UniProt E9Q6Z7,inactive
same,odorant receptor agonist call,UniProt L7MU75,inactive
Cc1ccc(OC(=O)Cc2ccccc2)cc1,odorant receptor agonist call,UniProt E9PVX1,inactive
same,odorant receptor agonist call,UniProt E9PZ66,inactive
same,odorant receptor agonist call,UniProt E9Q4X7,inactive
same,odorant receptor agonist call,UniProt E9Q546,inactive
same,odorant receptor agonist call,UniProt E9Q6Z7,inactive
same,odorant receptor agonist call,UniProt L7MU75,inactive
